The results in this text go back to ChEMBL document CHEMBL1777764, “Synthesis and evaluation of 1-(1H-indol-3-yl)ethanamine derivatives as new antibacterial agents” (Bioorg Med Chem, 2011).

Structures are written as SMILES. ≈ marks a conversion by molar mass, not a printed value.

In one series the test system is KB. Nature of the series: Cytotoxicity against human KB cells at 1 uM. Type of series: cell-based.
The test system of series [1] is Streptococcus pneumoniae. Nature of the series: Antibacterial activity against Streptococcus pneumoniae ATCC 6303 after 18 hrs by broth microdilution method. Format: functional. Particulars: ATCC 6303, 18 h. An outline of the steps:
(§1)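 MIC by broth microdilution per ISO 20776-1:2006 and CLSI M07-A8. Inoculum 10^6 cfu/ml in Mueller-Hinton broth […]. Compound serially diluted, final 2 to 128 ug/ml, duplicate rows, no-drug growth control. Read after 18 h at 37 °C as lowest concentration fully inhibiting visible growth. At least two experiments.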

The test system of series [2] is Staphylococcus aureus. The series is described as follows: Antibacterial activity against Staphylococcus aureus ATCC 6538 after 18 hrs by broth microdilution method. Type of series: functional. To be noted: ATCC 6538, 18 h. The method, boiled down:
(§2)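 MIC by broth microdilution per ISO 20776-1:2006 and CLSI M07-A8. Inoculum 10^6 cfu/ml in Mueller-Hinton broth with compound serially diluted, final concentrations 2 to 128 ug/ml, duplicate rows, no-drug growth control. Incubation 18 h at 37 °C. MIC taken as lowest concentration giving complete inhibition of visible growth. Each compound tested at least twice.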
For orientation: In broth dilution the organism is exposed to a series of concentrations in liquid medium.

The subject of series [3] is Staphylococcus aureus. The series is described as follows: Antibacterial activity against Staphylococcus aureus ATCC 25923 after 18 hrs by broth microdilution method. To be noted: ATCC 25923, 18 h. Format: functional. An outline of the steps: as §2
Series [4] relates to Staphylococcus aureus. The series is described as follows: Antibacterial activity against Staphylococcus aureus ATCC 29213 after 18 hrs by broth microdilution method. To be noted: ATCC 29213, 18 h. Format: functional. An outline of the steps:
as §2

The subject of series [5] is Staphylococcus epidermidis. The series is described as follows: Antibacterial activity against Staphylococcus epidermidis CIP 103627 after 18 hrs by broth microdilution method. Format: functional. To be noted: CIP 103627, 18 h. The method, boiled down:
as §2

Series [6] concerns Staphylococcus aureus. Nature of the series: Antibacterial activity against Staphylococcus aureus CIP 65.6 after 18 hrs by broth microdilution method. Type of series: functional. Particulars: CIP 65.6, 18 h. The method, boiled down:
as §2

The test system of series [7] is Staphylococcus aureus. The series is described as follows: Antibacterial activity against vancomycin intermediate Staphylococcus aureus […] after 18 hrs by broth microdilution method. Format: functional. An outline of the steps:
(§3)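 Broth microdilution following ISO 20776-1:2006 and CLSI M07-A8, in Mueller-Hinton broth. Inoculum was 10^6 cfu/ml, with compound serial dilutions spanning 2 to 128 ug/ml and a compound-free growth control well. Plates were incubated 18 h at 37 °C. MIC was the lowest concentration giving complete inhibition of visible growth. Each compound was tested at least twice.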

The test system of series [8] is Staphylococcus aureus. Nature of the series: Antibacterial activity against Staphylococcus aureus ATCC 9144 after 18 hrs by broth microdilution method. Type of series: functional. To be noted: ATCC 9144, 18 h. An outline of the steps: as §2
Series [9] concerns Staphylococcus epidermidis. Nature of the series: Antibacterial activity against Staphylococcus epidermidis CIP 81.55 after 18 hrs by broth microdilution method. To be noted: CIP 81.55, 18 h. Format: functional. The method, boiled down: as §2
The next series relates to HCT-116. The series is described as follows: Cytotoxicity against human HCT116 cells at 1 uM. Type of series: cell-based. Particulars: hct-116, 1 µM.
Series [10] relates to Staphylococcus aureus. The series is described as follows: Antibacterial activity against methicillin-resistant Staphylococcus aureus CIP 65.25 after 18 hrs by broth microdilution method. Type of series: functional. Particulars: CIP 65.25, 18 h. The method, boiled down:
as §3

Series [11] concerns Staphylococcus aureus. The series is described as follows: Antibacterial activity against Staphylococcus aureus CIP 103428 after 18 hrs by broth microdilution method. Type of series: functional. To be noted: CIP 103428, 18 h. An outline of the steps:
as §2

A further series deals with MRC5. Nature of the series: Cytotoxicity against human MRC5 cells at 1 uM. Type of series: cell-based. To be noted: mrc5, 1 µM.
The subject of series [12] is Streptococcus pneumoniae. The series is described as follows: Antibacterial activity against Streptococcus pneumoniae ATCC 49619 after 18 hrs by broth microdilution method. Type of series: functional. To be noted: ATCC 49619, 18 h. An outline of the steps: as §1
Series [13] concerns Staphylococcus epidermidis. Nature of the series: Antibacterial activity against Staphylococcus epidermidis ATCC 12228 after 18 hrs by broth microdilution method. Type of series: functional. To be noted: ATCC 12228, 18 h. An outline of the steps: as §2
Series [14] deals with Staphylococcus aureus. Nature of the series: Antibacterial activity against methicillin-resistant Staphylococcus aureus ATCC 33592 after 18 hrs by broth microdilution method. Format: functional. Particulars: ATCC 33592, 18 h. An outline of the steps:
as §3

As to `CC(C)(C)OC(=O)NCC(c1c[nH]c2cc(Cl)ccc12)N(O)Cc1ccccc1` (centres undefined), the Activity entry in the series with KB, in the series with HCT-116 and with MRC5 was “Non-toxic” in each case. For the same compound, the MIC in the series on Streptococcus pneumoniae [1] is over 128 µg/mL; against Staphylococcus aureus [2], 16 µg/mL (≈ 38.5 µM); against Staphylococcus aureus [3], 16 µg/mL (≈ 38.5 µM); in the series with Staphylococcus aureus [4], 16 µg/mL (≈ 38.5 µM); in series [5], 16 µg/mL (≈ 38.5 µM); with Staphylococcus aureus [6], 16 µg/mL (≈ 38.5 µM). Further, the MIC in the series with Staphylococcus aureus [7] was 16 µg/mL (≈ 38.5 µM); with Staphylococcus aureus [8], 16 µg/mL (≈ 38.5 µM); in [9] it was 16 µg/mL (≈ 38.5 µM); against Staphylococcus aureus [10] it was 16 µg/mL (≈ 38.5 µM); against Staphylococcus aureus [11] it was 16 µg/mL (≈ 38.5 µM); against Streptococcus pneumoniae [12] it was over 128 µg/mL. In addition, the MIC (in series [13]; against Staphylococcus aureus [14]) was 16 µg/mL (≈ 38.5 µM) each time.
`CC(C)(C)OC(=O)NCC(c1c[nH]c2cccc(Br)c12)N(O)Cc1ccccc1` (centres undefined): the MIC (against Streptococcus pneumoniae [1]; against Staphylococcus aureus [2]; in the series with Staphylococcus aureus [3]; against Staphylococcus aureus [4]; in [5]; with Staphylococcus aureus [6]) was over 128 µg/mL each time. The MIC (with Staphylococcus aureus [7]; in the series on Staphylococcus aureus [8]; in series [9]; in the series with Staphylococcus aureus [10]; against Staphylococcus aureus [11]; with Streptococcus pneumoniae [12]) was over 128 µg/mL throughout. In addition, the MIC (in series [13]; in the series on Staphylococcus aureus [14]) was over 128 µg/mL throughout.
For the compound `CC(c1c[nH]c2ccc(Cl)cc12)N(O)Cc1ccccc1` (centres undefined), the MIC (with Streptococcus pneumoniae [1]; in the series on Staphylococcus aureus [2]; in the series with Staphylococcus aureus [3]; against Staphylococcus aureus [4]; in series [5]; with Staphylococcus aureus [6]) was over 128 µg/mL each time. Also, the MIC (in the series on Staphylococcus aureus [7]; against Staphylococcus aureus [8]; in series [9]; with Staphylococcus aureus [10]; in the series on Staphylococcus aureus [11]; against Streptococcus pneumoniae [12]) was over 128 µg/mL throughout. The MIC (in [13]; against Staphylococcus aureus [14]) was over 128 µg/mL throughout.
Consider `CC(C)(C)OC(=O)NCC(c1c[nH]c2ccc(I)cc12)N(O)Cc1ccccc1` (centres undefined), for which the Activity entry in the series on KB, with HCT-116 and in the series on MRC5 was “Non-toxic” each time. For the same compound, the MIC with Streptococcus pneumoniae [1] is 64 µg/mL (≈ 126 µM); against Staphylococcus aureus [2] it was 8 µg/mL (≈ 15.8 µM); in the series with Staphylococcus aureus [3], 8 µg/mL (≈ 15.8 µM); against Staphylococcus aureus [4], 8 µg/mL (≈ 15.8 µM); in [5], 8 µg/mL (≈ 15.8 µM); in the series on Staphylococcus aureus [6] it was 8 µg/mL (≈ 15.8 µM). Moreover, the MIC against Staphylococcus aureus [7] was determined as 8 µg/mL (≈ 15.8 µM); against Staphylococcus aureus [8] it was 8 µg/mL (≈ 15.8 µM); in series [9], 8 µg/mL (≈ 15.8 µM); against Staphylococcus aureus [10], 8 µg/mL (≈ 15.8 µM); with Staphylococcus aureus [11] it was 8 µg/mL (≈ 15.8 µM); in the series on Streptococcus pneumoniae [12] it was 64 µg/mL (≈ 126 µM). In addition, the MIC (in series [13]; with Staphylococcus aureus [14]) was 8 µg/mL (≈ 15.8 µM) in each case.
Turning to `CC(C)(C)OC(=O)NCC(c1c[nH]c2ccc(Cl)cc12)N(O)Cc1ccccc1` (centres undefined), the Activity result in the series with KB, with HCT-116 and with MRC5 was “Non-toxic” each time. Moreover, the MIC against Streptococcus pneumoniae [1] was 64 µg/mL (≈ 154 µM); against Staphylococcus aureus [2] it was 16 µg/mL (≈ 38.5 µM); in the series with Staphylococcus aureus [3], 16 µg/mL (≈ 38.5 µM); against Staphylococcus aureus [4], 16 µg/mL (≈ 38.5 µM); in series [5], 16 µg/mL (≈ 38.5 µM); in the series with Staphylococcus aureus [6] it was 16 µg/mL (≈ 38.5 µM). In addition, the MIC was 16 µg/mL (≈ 38.5 µM) against Staphylococcus aureus [7]; 16 µg/mL (≈ 38.5 µM) with Staphylococcus aureus [8]; 16 µg/mL (≈ 38.5 µM) in series [9]; 16 µg/mL (≈ 38.5 µM) against Staphylococcus aureus [10]; 16 µg/mL (≈ 38.5 µM) against Staphylococcus aureus [11]; 64 µg/mL (≈ 154 µM) in the series on Streptococcus pneumoniae [12]. In addition, the minimal inhibitory concentration (MIC) (in series [13]; in the series on Staphylococcus aureus [14]) was 16 µg/mL (≈ 38.5 µM) throughout.

By MIC is commonly meant the smallest concentration in the dilution series that meets the test's criterion for growth inhibition. Low readings indicate a more susceptible organism, high ones a less susceptible organism.
